In test [1] the target is GHB high-affinity binding site (Rattus norvegicus). The test can be described thus: Displacement of [3H]NCS-382 from GHB high-affinity binding site in rat brain homogenate. Background: Loss of bound radioactivity is the signal in a displacement assay; it reports binding, not function.
Test [2] in a line: Displacement of [3H]GABA from GABAB receptor in rat brain synaptic membranes. In kind it is cell membranes, Membrane. A digest of the protocol: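 Adult male Sprague-Dawley rat cortex and central hemisphere synaptic membranes, thawed and washed four times by homogenization in 50 mM Tris-HCl pH 7.4 and 48000g spins at 4 °C. 200 µg protein was incubated with 5 nM [3H]GABA, 40 µM isoguvacine to saturate GABAA sites, and 0.1 mM displacer in Tris-HCl with 2.5 mM CaCl2, pH 7.4, for 45 min at 25 °C. Nonspecific binding was set with 0.1 mM baclofen. Bound counts were read by filtration and scintillation.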

The nature of test [3]: Displacement of [3H]muscimol from GABAA receptor in rat brain synaptic membranes. In kind it is cell membranes, Membrane. A digest of the protocol: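 Washed synaptic membranes from adult male Sprague-Dawley rat cortex and central hemispheres in 50 mM Tris-HCl pH 7.4. 100 µg protein was incubated with 5 nM [3H]muscimol and 0.1 mM displacer at 0 °C for 60 min. Nonspecific binding was set with 1 mM GABA. Bound counts were read by filtration and scintillation. Triplicates, at least two independent experiments.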

For the compound `O=C(O)CCC(=O)c1ccc(Cc2ccccc2)cc1`, in test [1], the inhibitory constant (Ki) worked out at 15000 nM and the pKi is on record as 4.83.
The corresponding values for `O=C(O)CCC(=O)c1ccc(CCc2ccccc2)cc1` are 8800 nM and 5.07.
In test [1], `O=C([O-])CCC(O)c1ccc(/C=C/c2ccccn2)cc1.[Li+]` (stereo unspecified) registered a Ki of 230 nM and a pKi of 6.67.
The corresponding values for `O=C([O-])CCC(O)c1ccc(/C=C/c2cccc(Cl)c2)cc1.[Li+]` (stereo unspecified) are 79 nM and 7.11.
In test [1], `COc1ccc(/C=C/c2ccc(C(O)CCC(=O)[O-])cc2)cc1.[Li+]` (stereo unspecified) displayed a Ki of 180 nM and a pKi of 6.75.
The corresponding values for `O=C([O-])CCC(O)c1ccc(/C=C/c2ccncc2)cc1.[Li+]` (stereo unspecified) are 340 nM and 6.49.
The corresponding values for `Cc1ncsc1/C=C/c1ccc(C(O)CCC(=O)[O-])cc1.[Li+]` (stereo unspecified) are 250 nM and 6.62.
The corresponding values for `O=C(O)CCCc1ccc(CCc2ccccc2)cc1` are 1200 nM and 6.01.
Turning to `O=C([O-])CCC(O)c1ccc(/C=C/c2ccccc2)cc1.[Li+]` (stereo unspecified), the IC50 in test [2] was > 100000 nM. Moreover, the IC50 in test [3] was > 100000 nM. In test [1], this compound displayed a Ki of 160 nM and a pKi of 6.79.
In test [1], `O=C([O-])CCC(O)c1ccc(/C=C/c2ccccc2Cl)cc1.[Li+]` (stereo unspecified) yielded a Ki of 54 nM and a pKi of 7.28.
The corresponding values for `O=C(O)CCC(=O)c1ccc(Br)cc1` are 17000 nM and 4.61.
The corresponding values for `O=C([O-])CC[C@H](O)c1ccc(OCc2ccccc2I)cc1.[Li+]` are 220 nM and 6.66.
The corresponding values for `O=C(O)CCC(O)c1ccc(OCc2cccc(Br)c2)cc1` (racemic) are 51 nM and 7.32.
Regarding `O=C([O-])CCC(O)c1ccc(OCc2ccccc2F)cc1.[Li+]` (racemic), in test [1], the affinity, expressed as Ki, was 41 nM and the pKi was found to be 7.39.
The corresponding values for `O=C([O-])CCC(O)c1ccc(OCc2ccco2)cc1.[Li+]` (racemic) are 200 nM and 6.72.
The corresponding values for `O=C([O-])CCC(O)c1ccc(OCc2ccc(Br)cc2)cc1.[Li+]` (racemic) are 34 nM and 7.48.
In the case of `O=C([O-])CCC(O)c1ccc(OCc2ccc(F)cc2)cc1.[Li+]` (racemic), in test [1], the affinity, expressed as Ki, was 93 nM and the pKi is listed as 7.03.
In test [1], `O=C([O-])CCC(O)c1ccc(OCc2cccs2)cc1.[Li+]` (racemic) returned a Ki of 96 nM and a pKi of 7.03.
The corresponding values for `O=C([O-])CCC(O)c1ccc(OCc2cccc(F)c2)cc1.[Li+]` (racemic) are 63 nM and 7.22.
The corresponding values for `O=C([O-])CCC(O)c1ccc(-c2ccccc2)cc1.[Li+]` (racemic) are 440 nM and 6.36.
The corresponding values for `O=C([O-])CCC(O)c1ccc(Cc2ccccc2)cc1.[Li+]` (racemic) are 120 nM and 6.94.
Regarding `O=C([O-])CCC(O)c1ccc(CCc2ccccc2)cc1.[Li+]` (racemic), the IC50 in test [2] and in test [3] was > 100000 nM in each case. Also, the affinity in test [1], expressed as Ki, was 75 nM. Moreover, the pKi in test [1] was found to be 7.13.
In test [1], `O=C([O-])CCC(O)c1ccc(OCc2ccccc2Br)cc1.[Li+]` (racemic) came in with a Ki of 53 nM and a pKi of 7.28.
Regarding `O=C([O-])CCC(O)c1ccc(OCc2ccccc2)cc1.[Li+]` (racemic), the IC50 in test [2] was > 100000 nM. The IC50 in test [3] was > 100000 nM. In test [1], the affinity corresponds to a Ki of 110 nM and the pKi is 6.96.
In test [1], `O=C([O-])CCC(O)c1ccc(OCc2cccc(I)c2)cc1.[Li+]` (racemic) showed a Ki of 75 nM and a pKi of 7.12.
The corresponding values for `O=C([O-])CCC(O)c1ccc(OCc2ccc(I)cc2)cc1.[Li+]` (racemic) are 62 nM and 7.21.
For `O=C([O-])CCC(O)c1ccc(OCc2ccccc2I)cc1.[Li+]` (racemic), the IC50 in test [2] was > 100000 nM. In test [3], the IC50 is > 100000 nM. In test [1], this compound registered a Ki of 60 nM and a pKi of 7.22.
Regarding `O=C([O-])CC[C@@H](O)c1ccc(OCc2ccccc2I)cc1.[Li+]` (racemic), in test [1], the Ki is 22 nM and the pKi is reported as 7.68.
The corresponding values for `O=C([O-])CCC(O)c1ccc(Br)cc1.[Li+]` (racemic) are 1100 nM and 5.96.

As a reminder, the Ki is a dissociation constant, usually derived from enzyme kinetics or from competition with a known ligand. A higher Ki goes with lower affinity. In general, pKi refers to the Ki on a negative log10 scale, so that one unit is a factor of ten. Low readings indicate a high Ki, high ones a low Ki. Broadly, the IC50 is the point on the concentration scale where inhibition reaches its midpoint. Higher therefore signals weaker potency in that assay.

(Values after ChEMBL document CHEMBL1151760, “Novel high-affinity and selective biaromatic 4-substituted gamma-hydroxybutyric acid (GHB) analogues as GHB ligands: design, synthesis, and binding studies” (J Med Chem, 2008).)
